Source: ChEMBL document CHEMBL1156597, “Structure-activity relationship of kahalalide F synthetic analogues” (J Med Chem, 2008)

Tests used:
DU-145 = test: Cytotoxicity against human DU145 cells after 48 hrs by SRB assay; type: functional, cell-based; conditions: Homo sapiens, DU-145, 48 h; for GI50: read-out: GI50; for CC50: read-out: LC50 (the source's name)
Summary of the method: (§1)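 Cells grown in RPMI 1640 with 10% FBS and penicillin/streptomycin at 37 °C and 5% CO₂, trypsinized, then seeded at 5 × 10³/well. After 18 h drug-free attachment, samples in DMSO/EtOH/PBS (0.5:0.5:99) were added for 48 h continuous exposure. Cells were fixed with cold TCA (1 h, 4 °C) and stained with SRB (10 min). Tris-solubilized stain read at 490 nm. Triplicate wells, mean ± SD; GI₅₀ derived.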

LNCaP = test: Cytotoxicity against human LNcaP cells after 48 hrs by SRB assay; type: functional; conditions: for CC50: read-out: LC50 (the source's name); summary of the method: as §1
[1] = Cytotoxicity against human IGROV cells after 48 hrs by SRB assay; type: functional; conditions: for CC50: read-out: LC50 (the source's name); summary of the method: as §1
[2] = Cytotoxicity against human IGROV-ET cells after 48 hrs by SRB assay; type: functional; conditions: for CC50: read-out: LC50 (the source's name); summary of the method: as §1
SK-MEL-28 = test: Cytotoxicity against human SK-MEL-28 cells after 48 hrs by SRB assay; type: functional, cell-based; conditions: Homo sapiens, SK-MEL-28, 48 h; for GI50: read-out: GI50; for CC50: read-out: LC50 (the source's name); summary of the method: as §1
A549 = test: Cytotoxicity against human A549 cells after 48 hrs by SRB assay; type: functional, cell-based; conditions: Homo sapiens, A549, 48 h; for GI50: read-out: GI50; summary of the method: as §1
K562 = test: Cytotoxicity against human K562 cells after 48 hrs by SRB assay; type: functional; conditions: K562, 48 h; for CC50: read-out: LC50 (the source's name); summary of the method: as §1
PANC-1 = test: Cytotoxicity against human PANC1 cells after 48 hrs by SRB assay; type: functional; conditions: PANC-1, 48 h; for CC50: read-out: LC50 (the source's name); summary of the method: as §1
HT-29 = test: Cytotoxicity against human HT29 cells after 48 hrs by SRB assay; type: functional, cell-based; conditions: Homo sapiens, HT-29, 48 h; for CC50: read-out: LC50 (the source's name); summary of the method: as §1
LoVo [3] = test: Cytotoxicity against human LoVo cells after 48 hrs by SRB assay; type: functional; conditions: for CC50: read-out: LC50 (the source's name)
LoVo [4] = test: Cytotoxicity against human doxorubicin resistant LoVo cells after 48 hrs by SRB assay; type: functional; conditions: for CC50: read-out: LC50 (the source's name); summary of the method: as §1
SK-BR-3 = test: Cytotoxicity against human SKBR3 cells after 48 hrs by SRB assay; type: functional; conditions: SK-BR-3, 48 h; summary of the method: as §1
HeLa = test: Cytotoxicity against human HeLa cells after 48 hrs by SRB assay; type: functional; conditions: read-out: LC50 (the source's name); summary of the method: as §1
[5] = Cytotoxicity against human HeLa-APL cells after 48 hrs by SRB assay; type: functional; summary of the method: as §1

SMILES | CC50 (DU-145) [nM] | GI50 (LNCaP) [nM] | TGI (LNCaP) [nM] | CC50 (LNCaP) [nM] | GI50 ([1]; read-out: GI50) [nM] | CC50 [1] [nM] | CC50 [2] [nM] | CC50 (SK-MEL-28) [nM] | LC50 (A549) [nM] | TGI (A549) [nM] | GI50 (A549) [nM] | GI50 (K562) [nM] | TGI (K562) [nM] | CC50 (K562) [nM] | GI50 (PANC-1) [nM] | TGI (PANC-1) [nM] | CC50 (PANC-1) [nM] | CC50 (HT-29) [nM] | CC50 (LoVo [3]) [nM] | CC50 (LoVo [4]) [nM] | further results
C/C=C1\NC(=O)[C@H](Cc2ccccc2)NC(=O)[C@@H](C(C)C)NC(=O)[C@@H]([C@H](C)CC)NC(=O)[C@H](NC(=O)[C@H](NC(=O)[C@H](CCCN)NC(=O)[C@H]2CCCN2C(=O)[C@H](NC(=O)[C@@H](NC(=O)[C@@H](NC(=O)[C@H](NC(=O)Cc2ccc(C(F)(F)F)cc2)C(C)C)[C@@H](C)O)C(C)C)C(C)C)[C@H](C)CC)[C@H](C)OC(=O)[C@H](C(C)C)NC1=O | 6240 | 1630 | 3130 | 4400 | 1000 | 1890 | 524 | 1200 | 1100 | 2150 | 1840 | 2230 | 2520 | 2790 | 2170 | 2250 | 2340 | 2920 | 819 | 1240 | TGI (DU-145): 5500 nM; GI50 (DU-145): 5280 nM; GI50 [1]: 892 nM; GI50 [2]: 675 nM; GI50 ([2]; read-out: GI50): 866 nM; TGI (SK-MEL-28): 15900 nM; GI50 (SK-MEL-28): 2800 nM; GI50 (HT-29): 1680 nM; TGI (HT-29): 2300 nM; GI50 (LoVo [3]): 458 nM; TGI (LoVo [3]): 492 nM
C/C=C1\NC(=O)[C@H](Cc2c(F)c(F)c(F)c(F)c2F)NC(=O)[C@@H](C(C)C)NC(=O)[C@@H]([C@H](C)CC)NC(=O)[C@H](NC(=O)[C@H](NC(=O)[C@H](CCCN)NC(=O)[C@H]2CCCN2C(=O)[C@H](NC(=O)[C@@H](NC(=O)[C@@H](NC(=O)[C@H](NC(=O)CC[C@@H](C)CC)C(C)C)[C@@H](C)O)C(C)C)C(C)C)[C@H](C)CC)[C@H](C)OC(=O)[C@H](C(C)C)NC1=O | 1000 | 504 | 681 | 778 | 2070 | 1100 | 1150 | 1120 | 1270 | 1530 | 1850 | – | – | – | 2110 | 3420 | 2810 | 256 | 386 | 374 | TGI (DU-145): 1170 nM; GI50 (DU-145): 1370 nM; TGI [1]: 1740 nM; TGI (SK-BR-3): 492 nM; GI50 (SK-BR-3; read-out: GI50): 556 nM; CC50 (SK-BR-3; read-out: LC50 (the source's name)): 435 nM; TGI (SK-MEL-28): 1200 nM; GI50 (SK-MEL-28): 1280 nM; GI50 (HT-29): 1090 nM; TGI (HT-29): 1740 nM; GI50 (LoVo [3]): 469 nM; TGI (LoVo [3]): 426 nM; GI50 (LoVo [4]): 496 nM; TGI (LoVo [4]): 432 nM; CC50 (HeLa): 1300 nM; GI50 [5]: 1450 nM; LC50 (concentration giving 50% net cell kill) [5]: 983 nM; TGI [5]: 1200 nM
C/C=C1\NC(=O)[C@H](Cc2ccccc2)NC(=O)[C@@H](C(C)C)NC(=O)[C@@H]([C@H](C)CC)NC(=O)[C@H](NC(=O)[C@H](NC(=O)[C@H](CCCN)NC(=O)[C@H]2CCCN2C(=O)[C@H](NC(=O)CCCC(C)C)C(C)C)[C@H](C)CC)[C@H](C)OC(=O)[C@H](C(C)C)NC1=O | 22300 | 9850 | 9970 | 8890 | – | 6040 | 6210 | 2500 | 2870 | – | – | 3480 | 3510 | 3540 | 2920 | 2660 | 2450 | 7470 | 4320 | 5840 | –
C/C=C1\NC(=O)[C@H](Cc2ccccc2)NC(=O)[C@@H](C(C)C)NC(=O)[C@@H]([C@H](C)CC)NC(=O)[C@H](NC(=O)[C@H](NC(=O)[C@H](CCC(=O)O)NC(=O)[C@H]2CCCN2C(=O)[C@H](NC(=O)[C@@H](NC(=O)[C@@H](NC(=O)[C@H](NC(=O)CCCC(C)C)C(C)C)[C@@H](C)O)C(C)C)C(C)C)[C@H](C)CC)[C@H](C)OC(=O)[C@H](C(C)C)NC1=O | 10200 | 1880 | 3130 | 4360 | 1950 | 3200 | 3540 | 1980 | 22600 | 8950 | 1090 | 3320 | 4200 | 2900 | 2500 | 2540 | 2600 | 4000 | 1350 | 3590 | TGI [1]: 2530 nM; TGI [2]: 3530 nM; GI50 ([2]; read-out: GI50): 3540 nM; TGI (SK-MEL-28): 4980 nM; GI50 (SK-MEL-28): 5890 nM; GI50 (HT-29): 2670 nM; TGI (HT-29): 3260 nM; GI50 (LoVo [3]): 785 nM; TGI (LoVo [3]): 692 nM
C/C=C1\NC(=O)[C@H](Cc2ccccc2)NC(=O)[C@@H](C(C)C)NC(=O)[C@@H]([C@H](C)CC)NC(=O)[C@H](NC(=O)[C@H](NC(=O)[C@H](CCCN)NC(=O)[C@H]2CCCN2C(=O)[C@H](NC(=O)[C@@H](NC(=O)[C@@H](NC(=O)[C@H](NC(=O)CCCCC(C)(F)F)C(C)C)[C@@H](C)O)C(C)C)C(C)C)[C@H](C)CC)[C@H](C)OC(=O)[C@H](C(C)C)NC1=O | 5480 | 1840 | 2870 | 3730 | 1330 | 2460 | 571 | 1300 | 1440 | 2320 | 2030 | 2960 | 2460 | 2060 | 2040 | 1850 | 1690 | 3190 | 444 | 50700 | TGI (DU-145): 3920 nM; GI50 (DU-145): 4520 nM; TGI [1]: 1540 nM; GI50 [2]: 751 nM; GI50 ([2]; read-out: GI50): 987 nM; GI50 (HT-29): 1960 nM; TGI (HT-29): 2510 nM; GI50 (LoVo [3]): 442 nM; TGI (LoVo [3]): 397 nM
C/C=C1\NC(=O)[C@H](Cc2ccccc2)NC(=O)[C@@H](C(C)C)NC(=O)[C@@H]([C@H](C)CC)NC(=O)[C@H](NC(=O)[C@H](NC(=O)[C@H](CCCN)NC(=O)[C@H]2CCCN2C(=O)[C@H](NC(=O)CCCCCCCCCCCCC)C(C)C)[C@H](C)CC)[C@H](C)OC(=O)[C@H](C(C)C)NC1=O | 17900 | 7210 | 8100 | 8020 | – | 5330 | 5190 | 1870 | 2650 | – | – | 3000 | 3470 | 3390 | 2450 | 2400 | 2160 | 6890 | 3980 | 5370 | –
